Experiments:
[1] = target: T1, 5-hydroxytryptamine receptor 1A (Rattus norvegicus, UniProt P19327); assay: Compound was evaluated for binding affinity towards 5-hydroxytryptamine 1A receptor in rat cortex using [3H]-8-OH-DPAT as radioligand
T1 sequence (P19327 whole entry): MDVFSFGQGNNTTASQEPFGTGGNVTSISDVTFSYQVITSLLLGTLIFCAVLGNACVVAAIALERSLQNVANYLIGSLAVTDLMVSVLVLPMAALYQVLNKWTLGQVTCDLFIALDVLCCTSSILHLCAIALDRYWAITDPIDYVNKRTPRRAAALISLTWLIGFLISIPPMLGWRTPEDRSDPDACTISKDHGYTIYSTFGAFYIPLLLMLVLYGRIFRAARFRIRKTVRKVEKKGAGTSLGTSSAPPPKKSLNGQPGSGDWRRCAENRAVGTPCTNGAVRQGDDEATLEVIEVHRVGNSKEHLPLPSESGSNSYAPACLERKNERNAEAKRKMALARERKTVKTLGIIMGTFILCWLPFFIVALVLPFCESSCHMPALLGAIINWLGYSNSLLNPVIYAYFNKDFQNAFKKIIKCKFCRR
Summary of the method: (§1)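 Competition binding against the named radioligand on the native tissue membranes shown, radioligand at roughly its K_D for the binding system; procedures otherwise follow earlier published methods.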

[2] = target: T2, Serotonin 2 (5-HT2) receptor (Rattus norvegicus, UniProt P30994+P08909+P14842); assay: Compound was evaluated for binding affinity towards 5-hydroxytryptamine 2 receptor in rat anterior cortex using [3H]ketanserin as radioligand; summary of the method: as §1
[3] = target: T2, Serotonin 2 (5-HT2) receptor; assay: Compound was evaluated for binding affinity towards 5-hydroxytryptamine 2 receptor in rat anterior cortex using [125I]DOI as radioligand; summary of the method: as §1

CN(C)CCc1c[nH]c2cc3c(cc12)OCCC3
IC50 [1]: 1200 nM
IC50 [2]: 5900 nM
IC50 [3]: 920 nM

Cn1cc(CCN)c2c3c(ccc21)OCCC3
IC50 [2]: 800 nM
IC50 [3]: 14 nM

CN(C)CCc1cn(C)c2ccc3c(c12)CCCO3
IC50 [1]: 5400 nM
IC50 [2]: 1000 nM
IC50 [3]: 81 nM

NCCc1c[nH]c2ccc3c(c12)CCCO3
IC50 [1]: 610 nM
IC50 [2]: 2200 nM
IC50 [3]: 14 nM

COc1ccc2[nH]cc(CCN(C)C)c2c1 [MEBUFOTENIN]
IC50 [1]: 11 nM
